{"source": "ChEMBL document CHEMBL4422663", "about": "“Suppression of Tumor Growth and Metastases by Targeted Intervention in Urokinase Activity with Cyclic Peptides” (J Med Chem, 2019)", "key": {"[1]": {"biological_target": "T1, Urokinase-type plasminogen activator (Mus musculus, UniProt P06869)", "T1 sequence (P06869 21-178 limits assumed)": "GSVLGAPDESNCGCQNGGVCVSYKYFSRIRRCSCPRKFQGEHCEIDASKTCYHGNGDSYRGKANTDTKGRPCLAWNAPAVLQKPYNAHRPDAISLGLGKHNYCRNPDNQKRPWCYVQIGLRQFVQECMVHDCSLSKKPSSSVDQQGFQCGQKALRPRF", "T1 sequence (P06869 180-433 limits assumed)": "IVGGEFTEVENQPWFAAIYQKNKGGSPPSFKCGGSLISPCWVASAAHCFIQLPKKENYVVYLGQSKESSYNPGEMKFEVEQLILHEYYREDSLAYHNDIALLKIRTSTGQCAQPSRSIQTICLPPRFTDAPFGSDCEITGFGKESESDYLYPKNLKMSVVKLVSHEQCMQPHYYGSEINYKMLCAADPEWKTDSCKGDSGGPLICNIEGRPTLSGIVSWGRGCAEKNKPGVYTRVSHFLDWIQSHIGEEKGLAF", "experiment": "Inhibition of mouse uPA preincubated for 15 mins followed by chromogenic substrate addition"}, "[2]": {"biological_target": "Urokinase-type plasminogen activator (Homo sapiens, UniProt P00749)", "experiment": "Inhibition of human uPA preincubated for 15 mins followed by chromogenic substrate addition"}, "Plasma kallikrein": {"biological_target": "Plasma kallikrein (Mus musculus, UniProt P26262)", "sequence (P26262 20-390 limits assumed)": "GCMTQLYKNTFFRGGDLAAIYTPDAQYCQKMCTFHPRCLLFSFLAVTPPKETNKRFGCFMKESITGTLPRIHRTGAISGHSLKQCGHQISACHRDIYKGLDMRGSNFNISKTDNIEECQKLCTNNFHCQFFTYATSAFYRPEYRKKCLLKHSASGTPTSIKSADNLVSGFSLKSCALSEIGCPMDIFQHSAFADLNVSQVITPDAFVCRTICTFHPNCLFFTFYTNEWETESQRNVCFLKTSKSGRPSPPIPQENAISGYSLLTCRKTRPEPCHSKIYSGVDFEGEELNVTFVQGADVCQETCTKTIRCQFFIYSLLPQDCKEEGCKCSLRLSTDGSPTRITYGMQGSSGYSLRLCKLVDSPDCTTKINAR", "sequence (P26262 391-638 limits assumed)": "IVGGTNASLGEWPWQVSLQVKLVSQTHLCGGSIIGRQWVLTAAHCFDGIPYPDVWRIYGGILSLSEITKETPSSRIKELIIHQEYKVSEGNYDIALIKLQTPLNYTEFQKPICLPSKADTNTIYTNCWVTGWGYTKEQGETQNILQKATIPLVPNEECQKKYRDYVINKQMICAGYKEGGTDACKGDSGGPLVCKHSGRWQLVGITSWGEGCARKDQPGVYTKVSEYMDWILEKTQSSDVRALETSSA", "experiment": "Inhibition of mouse plasma kallikrein preincubated for 15 mins followed by chromogenic substrate addition"}, "Plasminogen": {"biological_target": "Plasminogen (Mus musculus, UniProt P20918)", "sequence (P20918 98-581 limits assumed)": "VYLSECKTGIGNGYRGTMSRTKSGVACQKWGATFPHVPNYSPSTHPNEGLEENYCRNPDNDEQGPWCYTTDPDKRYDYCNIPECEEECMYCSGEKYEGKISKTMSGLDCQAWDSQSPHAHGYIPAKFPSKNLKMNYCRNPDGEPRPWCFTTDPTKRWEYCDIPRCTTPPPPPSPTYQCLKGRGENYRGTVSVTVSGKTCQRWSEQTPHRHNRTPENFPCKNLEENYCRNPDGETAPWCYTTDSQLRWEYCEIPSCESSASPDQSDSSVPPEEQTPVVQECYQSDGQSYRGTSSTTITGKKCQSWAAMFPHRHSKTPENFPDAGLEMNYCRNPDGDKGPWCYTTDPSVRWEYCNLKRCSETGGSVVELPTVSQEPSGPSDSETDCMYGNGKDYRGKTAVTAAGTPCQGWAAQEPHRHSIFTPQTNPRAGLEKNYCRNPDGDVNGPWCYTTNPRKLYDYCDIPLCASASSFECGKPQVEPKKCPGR", "sequence (P20918 582-812 limits assumed)": "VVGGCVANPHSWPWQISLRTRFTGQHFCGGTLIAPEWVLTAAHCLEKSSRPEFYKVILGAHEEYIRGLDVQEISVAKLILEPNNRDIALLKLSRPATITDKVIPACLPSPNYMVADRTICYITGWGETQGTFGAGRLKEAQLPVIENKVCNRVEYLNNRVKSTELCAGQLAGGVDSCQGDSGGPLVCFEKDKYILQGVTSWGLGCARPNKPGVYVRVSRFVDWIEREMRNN", "experiment": "Inhibition of mouse plasmin preincubated for 15 mins followed by chromogenic substrate addition"}, "[3]": {"experiment": "Inhibition of mouse trypsin preincubated for 15 mins followed by chromogenic substrate addition"}, "[4]": {"biological_target": "Urokinase-type plasminogen activator (Mus musculus) (UniProt P06869)", "sequence (P06869 21-178 limits assumed)": "as the sequence (P06869 21-178 limits assumed) above", "sequence (P06869 180-433 limits assumed)": "as the sequence (P06869 180-433 limits assumed) above", "experiment": "Binding affinity to mouse uPA assessed as dissociation rate constant after 600 secs by SPR assay"}, "[5]": {"biological_target": "T1, Urokinase-type plasminogen activator", "experiment": "Binding affinity to mouse uPA by SPR assay"}, "[6]": {"biological_target": "T1, Urokinase-type plasminogen activator", "experiment": "Binding affinity to mouse uPA expressed in HEK2936E cells by ITC assay"}, "CT26 [7]": {"test_system": "CT26", "experiment": "Cytotoxicity against mouse CT26 cells at 100 uM", "format": "cell-based", "details": "ct26, 100 µM"}, "[8]": {"biological_target": "Urokinase-type plasminogen activator (Mus musculus) (UniProt P06869)", "experiment": "Inhibition of the intrinsic peri-cellular uPA in mouse CT26 cells assessed as reduction in cell migration at 30 to 100 uM measured every hour by wound healing assay relative to control", "format": "cell-based"}, "[9]": {"biological_target": "T1, Urokinase-type plasminogen activator", "experiment": "Inhibition of uPA in presence of 75% mouse […] measured at 24 hrs", "summary_of_the_method": "(§1)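 Peptide was preincubated in 75% murine plasma for 0–24 h (sampled at 0, 2, 8 and 24 h). Residual uPA-inhibitory activity was then measured and expressed as IC50.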"}, "CT26 [10]": {"test_system": "CT26", "experiment": "Anti-tumor activity against […] mouse CT26 cells allografted in Balb/c mouse assessed as tumor growth inhibition at 1.13 mg/kg, ip administered daily for 15 days and measured on day 16 […]", "format": "functional", "details": "read-out: TGI", "summary_of_the_method": "(§2)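 CT-26 cells implanted subcutaneously in right flank of Balb/c mice; once tumors reached about 150~200 mm3, daily intraperitoneal dosing with peptide or saline for 15 days. Mice sacrificed on Day 16; tumors resected and weighed; tumor growth reduction relative to saline group.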"}, "CT26 [11]": {"test_system": "CT26", "experiment": "Anti-tumor activity against GFP expressing mouse CT26 cells allografted in Balb/c mouse assessed as tumor growth inhibition at 11.3 mg/kg, ip administered daily for 15 days and measured on day 16 […]", "format": "functional", "details": "read-out: TGI", "summary_of_the_method": "as §2"}, "CT26 [12]": {"test_system": "CT26", "experiment": "Antimetastatic activity against GFP-fused mouse CT26 cells allografted in Balb/c mouse assessed as reduction genomic DNA of metastatic cells at 1.13 mg/kg, ip administered daily for 15 days by qPCR analysis", "format": "functional, organism-based", "summary_of_the_method": "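Lung-metastasis model: male Balb/c (~20 g, 6/group) given 10^6 GFP-CT-26 cells iv, then daily ip dosing from Day 1 to 15, killed on Day 16. Total DNA (200 ng) from homogenized lungs went to SYBR Green qPCR (287 bp amplicon, 45 cycles). The standard curve used CT-26 genomic DNA spiked into normal lung DNA at 0.135–100%.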"}, "CT26 [13]": {"test_system": "CT26", "experiment": "Antimetastatic activity against GFP-fused mouse CT26 cells allografted in Balb/c mouse assessed as reduction in hyperplastic weights at 1.13 mg/kg, ip administered daily for 15 days by fluorescence-based assay", "format": "functional, organism-based", "summary_of_the_method": "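GFP-CT-26 cells (10^6) iv into male Balb/c, daily ip treatment Days 1–15, lungs resected and weighed at sacrifice on Day 16. Hyperplastic weight is lung weight minus the mean weight of lungs from non-implanted normal mice.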"}, "CT26 [14]": {"test_system": "CT26", "experiment": "Antimetastatic activity against GFP-fused mouse CT26 cells allografted in Balb/c mouse assessed as reduction in hyperplastic weights at 11.3 mg/kg, ip administered daily for 15 days by fluorescence-based assay", "format": "functional", "details": "360 h", "summary_of_the_method": "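Lung metastasis model: male Balb/c mice (~20 g, 6/group) given 10^6 GFP-CT-26 cells i.v. with peptide or saline, then daily i.p. dosing Day 1–15. Lungs resected and weighed immediately at sacrifice on Day 16; hyperplastic weight = lung weight minus weight of lungs from non-implanted normal mice.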"}, "CT26 [15]": {"test_system": "CT26", "experiment": "Antimetastatic activity against mouse CT26 cells allografted in Balb/c mouse at 11.3 mg/kg, ip administered daily for 15 days by hematoxylin and eosin staining -based assay", "format": "functional, organism-based", "summary_of_the_method": "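Lungs from male Balb/c given 10^6 GFP-CT-26 cells iv, with daily ip dosing on Days 1–15, were harvested on Day 16. Formalin-fixed, paraffin-embedded sections were stained with H&E for histology, with non-implanted lungs as comparison.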"}, "[16]": {"experiment": "Toxicity in Balb/c mouse allografted with mouse CT26 cells assessed as effect on body weight at 1.13 to 11.3 mg/kg, ip administered daily for 15 days", "format": "organism-based", "details": "in vivo, 360 h"}, "[17]": {"biological_target": "Urokinase-type plasminogen activator (Mus musculus) (UniProt P06869)", "experiment": "Potency index, ratio of Ki for LD1 to Ki for test compound for inhibition of mouse uPA preincubated for 15 mins followed by chromogenic substrate addition"}, "[18]": {"experiment": "Stability in 75% mouse plasma assessed as protease-mediated compound degradation measured 24 hrs post dose", "format": "ADME, cell-free", "summary_of_the_method": "as §1"}, "CT26 [19]": {"test_system": "CT26", "experiment": "Antimetastatic activity against mouse CT26 cells allografted in Balb/c mouse assessed as prolongation of mouse survival time at 11.3 mg/kg, ip administered daily for 15 days", "format": "functional, organism-based"}, "[20]": {"biological_target": "Urokinase-type plasminogen activator (Mus musculus) (UniProt P06869)", "experiment": "Inhibition of the intrinsic peri-cellular uPA in mouse CT26 cells assessed as reduction in cell invasion at 33 to 100 uM by Transwell invasion assay relative to control"}}, "note": "Calls of active or inactive are those of the source. No cut-off for these calls is given here. Positions of bridges follow the written chain, without caps; N, C: chain ends. Residues, ends and D or L forms follow the SMILES beside them."}
{"smiles": "CC[C@H](C)[C@@H]1NC(=O)[C@H](Cc2ccc(O)cc2)NC(=O)[C@H](CCCNC(=N)N)NC(=O)[C@H](CO)NC(=O)[C@H](Cc2ccc(O)cc2)NC(=O)[C@H](C)NC(=O)[C@@H]2CCCN2C(=O)[C@@H](N)CSSC[C@@H](C(=O)O)NC(=O)CNC1=O", "note": "(H-CPAYSRYIGC-OH; disulfide 1-10)", "values": [{"measurement": "Ki", "setting": "[1]", "value": 6.8, "unit": "nM"}, {"measurement": "Ki", "setting": "[2]", "value": 340, "unit": "nM"}, {"measurement": "Ki", "setting": "Plasma kallikrein", "value": "> 25000", "unit": "nM"}, {"measurement": "Ki", "setting": "Plasminogen", "value": "> 25000", "unit": "nM"}, {"measurement": "Ki", "setting": "[3]", "value": 2100, "unit": "nM"}, {"measurement": "K", "setting": "[4]", "value": 0.00066, "unit": "s⁻¹"}, {"measurement": "Kd", "setting": "[5]", "value": 2.4, "unit": "nM"}, {"measurement": "Kd", "setting": "[6]", "value": 10.6, "unit": "nM"}, {"measurement": "Activity", "setting": "CT26 [7]", "value": "Non-Toxic"}, {"measurement": "inhibition", "setting": "[8]", "value": 30, "unit": "%"}, {"measurement": "IC50", "setting": "[9]", "value": 70.7, "unit": "nM"}, {"measurement": "inhibition in vivo at 1.13 mg/kg", "setting": "CT26 [10]", "value": 36.1, "unit": "%"}, {"measurement": "inhibition in vivo at 11.3 mg/kg", "setting": "CT26 [11]", "value": 56.8, "unit": "%"}, {"measurement": "Activity", "setting": "CT26 [12]", "value": "inactive"}, {"measurement": "Activity", "setting": "CT26 [13]", "value": "inactive"}, {"measurement": "inhibition in vivo at 11.3 mg/kg", "setting": "CT26 [14]", "value": 51.7, "unit": "%"}, {"measurement": "Activity", "setting": "CT26 [15]", "value": "Active"}, {"measurement": "Activity", "setting": "[16]", "value": "Non-Toxic"}, {"measurement": "Ratio Ki", "setting": "[17]", "value": 81}, {"measurement": "Stability", "setting": "[18]", "value": "Unstable"}, {"measurement": "Activity", "setting": "CT26 [19]", "value": "inactive"}, {"measurement": "inhibition", "setting": "[20]", "value": "70 to 80", "unit": "%"}]}
